From PubChem
SENP7 inh: SENP7 protease inhibition | Q9BQF6 | recombinant SENP7, Z-RLRGG-aminoluciferin luminescence, 40 min | inhibition, % at 5 µM | actives 1.5% (n = 330,000);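 active means inhibition above about 50% at the single test dose, limit read from the data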;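 further: plate controls were DMSO with enzyme for no effect and no enzyme buffer wells for full effect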
Target sequence (Q9BQF6 706-1050 limits assumed): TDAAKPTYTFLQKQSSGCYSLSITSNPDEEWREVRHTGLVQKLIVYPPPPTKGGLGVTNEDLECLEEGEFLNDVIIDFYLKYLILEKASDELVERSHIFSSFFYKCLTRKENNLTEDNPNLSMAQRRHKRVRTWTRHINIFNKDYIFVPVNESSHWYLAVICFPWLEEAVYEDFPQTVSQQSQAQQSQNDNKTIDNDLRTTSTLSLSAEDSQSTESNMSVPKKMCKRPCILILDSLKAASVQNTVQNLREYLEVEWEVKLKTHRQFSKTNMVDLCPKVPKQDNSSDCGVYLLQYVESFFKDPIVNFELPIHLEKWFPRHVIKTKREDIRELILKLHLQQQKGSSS
SENP6 inh: inhibitors of human SENP6 protease. Recombinant SENP6 catalytic domain, aminoluciferin luminescence. actives 1.8% (n = 330,000). inhibition, % at 10 µM;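 active means inhibition above about 50% at the single tested dose, limit read from the data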;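 further: plate controls were DMSO wells with enzyme for no effect and DMSO wells lacking enzyme for full effect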
SENP8 block-1: inhibitors of human SENP8 protease. Q96LD8. recombinant SENP8, Nedd8 substrate fluorescence. inhibition, % at 20 µM. actives 0.64% (n = 360,000). AID 602440; in the data active means inhibition mostly above about 40%, no sharp cut-off; inactive means mostly below about 27%
Target sequence (Q96LD8 whole entry, looked up): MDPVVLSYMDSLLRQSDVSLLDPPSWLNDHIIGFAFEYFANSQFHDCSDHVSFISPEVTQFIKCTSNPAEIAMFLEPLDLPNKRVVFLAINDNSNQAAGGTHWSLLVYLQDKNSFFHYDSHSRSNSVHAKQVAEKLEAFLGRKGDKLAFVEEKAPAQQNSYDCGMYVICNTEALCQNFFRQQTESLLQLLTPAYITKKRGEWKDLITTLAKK
Platelet DG rel: platelet dense granule release activity; human platelet-rich plasma, SFLLRN dense granule ATP release, luminescence; inhibition, %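 (compounds screened at 7.5 µM in platelet-rich plasma)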; actives 0.22% (n = 300,000);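 active means mean replicate score, as percent of positive control, at or above 50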
SENP1 FRET inh: blocks the human SENP1 SUMO protease catalytic domain; AID 624204; actives 0.21% (n = 360,000); inhibition, % at 10 µM; recombinant SENP1 catalytic domain, CyPet-SUMO1-YPet FRET cleavage;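 active means inhibition at least 30% at 10 µM, raw YFP signal under a set limit, fluorescence ratio 0.5 to 1.5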;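 further: 0% = enzyme with DMSO and 100% = no enzyme wells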
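Test system: hSENP1 catalytic domain, recombinant; Amount: 20 pM final SENP1 enzyme; Medium: Tris pH 8 buffer plus EDTA, NaCl, BME, BSA, NP40, catalase; Schedule: 50 min enzyme reaction, room temperature, light-protected; Technique: FRET fluorescence in CFP and YFP emission channels; Controls: no-enzyme wells low, DMSO-plus-enzyme wells high control.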
SENP8 block-2: inhibitors of human SENP8 protease | Q96LD8 | purified SENP8, Z-RLRGG-aminoluciferin cleavage, luminescence | inhibition, % at 10 µM | actives 1.2% (n = 330,000) | AID 2540; in the data active means inhibition above about 50%
SENP8 conf: human SENP8 inhibition, confirmed; inhibition, % at 12.5 µM; actives 40% (n = 6,200); Recombinant SENP8, Z-RLRGG-aminoluciferin luminescence, 60 min; shares compounds with SENP7 inh;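 active means mean inhibition across replicates above about 50%, limit read from the data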
SENP6 confirm: confirmation of human SENP6 protease inhibitors; shares compounds with SENP7 inh; recombinant SENP6, Z-RLRGG-aminoluciferin luminescence; actives 58% (n = 6,200); AID 488915; inhibition, % at 12.5 µM
SENP7 conf: human SENP7 inhibition, confirmed. shares compounds with SENP7 inh. inhibition, % at 12.5 µM. actives 69% (n = 6,200). recombinant SENP7, Z-RLRGG-aminoluciferin luminescence, 40 min
Casp3 select: caspase-3 inhibition (SENP selectivity assay); shares compounds with SENP7 inh; purified caspase-3, Z-DEVD-aminoluciferin luminescence, 60 min; inhibition, % at 12.5 µM; actives 60% (n = 6,200); AID 488918;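 active means mean inhibition above about 50%, limit read from the data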;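 further: plate controls were enzyme with DMSO for no effect and wells without caspase-3 for full effect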
SENP luc ctr: interferes with luciferase luminescence in SENP counter-screen; shares compounds with SENP7 inh; Pre-incubated SENP8/Z-RLRGG-aminoluciferin, luciferase luminescence interference; inhibition, % at 12.5 µM; actives 39% (n = 6,200);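 active means mean inhibition above about 50% when retested at one dose, limit read from the data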;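 further: plate controls were DMSO wells with completed reaction for no effect and substrate without enzyme for full effect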
* = called active by the depositor; . = no result given. Rows were chosen to be rich in hits. Some 2.6% of all compounds tested hit in one or more screens of this group.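 How the source made its calls, unless noted: active means mean inhibition above about 50% in the one-dose retest (limit read from the data); inactive means the rest.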

SMILES	SENP7 inh	SENP6 inh	SENP8 block-1	Platelet DG rel	SENP1 FRET inh	SENP8 block-2	SENP8 conf	SENP6 confirm	SENP7 conf	Casp3 select	SENP luc ctr
O=C(NC1(O)C(=O)c2ccccc2C1=O)c1ccccc1	62.7*	70.2*	99.1*	13.5	2.7	65.1*	75.4*	88.6*	81.2*	6.9	9.9
Cn1nnnc1SCC(=O)N1CCN(S(=O)(=O)c2ccccc2)CC1	-0.8	-21.8	-7.1	1.1	1.3	0.0	.	.	.	.	.
C/[N+]([O-])=C\c1cccc(OCCN2CCN(c3ncc(C(F)(F)F)cc3Cl)CC2)c1	-2.2	-6.6	-1.8	7.2	2.8	0.7	.	.	.	.	.
O=C(Nc1ccc(NC(=O)C2CC2)cn1)c1ccccc1	45.3	65.1*	9.5	22.1	1.3	31.8	54.9*	53.3*	77.4*	84.5*	8.3
S=C(NCc1ccccc1)N1CCN(C2CCCCC2)CC1	8.8	-6.2	15.7	-2.0	1.8	8.3	.	.	.	.	.
COc1ccc2c(c1)C(=O)N(c1ccc(C)cc1C)C(=O)C2	-1.3	18.9	1.7	1.1	-22.2	-6.5	.	.	.	.	.
Cc1nonc1CN(C)C(=O)c1ccc(OC2CCN(C(=O)c3cccnc3)CC2)cc1	2.8	6.7	1.1	15.6	2.5	-1.2	.	.	.	.	.
Cc1cc(=O)n2[nH]c(=O)c(N=Nc3ccccc3)c2[nH]1	8.3	36.4	39.9	-0.4	3.0	17.7	.	.	.	.	.
CS(=O)(=O)Cc1ccc(C(=O)Nc2cccc(-c3nc4ccccc4[nH]3)c2)cc1	66.9*	78.5*	5.2	-2.2	-1.7	50.4*	59.2*	56.7*	81.4*	62.2*	22.6
CCN(C1CCCCC1)S(=O)(=O)c1ccc(S(=O)(=O)N(CC(=O)Nc2ccccc2)C2CC2)cc1	-1.3	-6.6	0.2	9.0	2.0	10.2	.	.	.	.	.
COC(=O)C[C@@H]1CC[C@H](NS(=O)(=O)c2cccc(F)c2)[C@@H](CO)O1	.	.	13.9	.	0.6	.	.	.	.	.	.
Cc1cccc(/C=C/C(=O)c2ccc(N3CCOCC3)cc2)c1	92.4*	89.1*	.	-2.5	.	84.4*	29.9	33.6	35.2	55.2*	80.2*
Cc1nc2ccc(N=NC3=C(O)CC(C)(C)CC3=O)cc2s1	2.4	13.5	18.8	-2.0	9.3	-1.4	.	.	.	.	.
O=C(Cn1c2[n+](c3ccccc31)CC(O)CS2)c1ccccc1 (centres undefined)	-12.6	-14.2	9.5	4.4	-0.4	-6.0	.	.	.	.	.
Cc1ccc(C(=O)O/N=C(\N)c2ccccn2)c(C)c1	101.8*	98.8*	4.6	46.5	3.1	95.2*	99.6*	100.6*	103.5*	99.1*	98.7*
O=C1CNC(=S)N1c1nc(-c2ccccc2)cs1	87.8*	96.1*	18.3	4.8	-0.8	88.2*	-4.3	5.5	2.5	14.0	7.1
Cc1ccc(N2Cc3ccccc3C2=O)cc1	94.0*	92.7*	-18.7	20.8	3.5	88.5*	90.9*	93.1*	101.0*	95.4*	54.0*
O=S(=O)(Nc1ccccc1N1CCCCC1)c1ccc(F)cc1F	6.9	-0.2	4.6	-0.3	4.5	1.8	.	.	.	.	.
Cc1ccc(-c2cnc3c(Cl)c(C)nn3c2)cc1	93.6*	65.4*	4.1	25.0	2.3	68.2*	68.6*	70.4*	74.9*	80.1*	45.3
CCc1ccc(N(C(=O)CNC(=O)c2ccco2)C(C(=O)NC2CCCC2)c2cccnc2)cc1 (centres undefined)	-4.2	-20.3	11.2	-2.1	1.2	-3.2	.	.	.	.	.
O=[N+]([O-])c1ccc(CSc2nc3ccccc3o2)cc1	24.4	52.2*	21.3	0.1	2.6	15.6	52.8*	53.6*	65.6*	35.7	32.0
O=C(N/N=C/c1cccc(Oc2ccccc2)c1)c1cccc(O)c1	37.6	60.0*	4.8	7.1	-0.6	37.2	47.8	42.7	61.6*	27.8	22.3
Oc1ccc(-c2csc(Nc3ccccn3)n2)cc1	62.2*	84.9*	2.0	9.9	1.7	81.6*	91.2*	87.2*	94.9*	54.3*	87.8*
CC(=O)c1ccc(N=Nc2ccc(N(C)C)cc2)cc1	92.8*	54.4*	37.1	26.4	2.4	74.8*	16.1	24.7	16.1	52.8*	13.2
Oc1ccccc1-c1cc(-c2ccc3c(c2)OCCO3)n[nH]1	1.4	97.3*	11.5	37.0	-1.8	94.6*	97.3*	99.1*	102.6*	91.7*	68.3*
SMILES	SENP7 inh	SENP6 inh	SENP8 block-1	Platelet DG rel	SENP1 FRET inh	SENP8 block-2	SENP8 conf	SENP6 confirm	SENP7 conf	Casp3 select	SENP luc ctr
CNc1cnc(-c2ccc(O)c(OC)c2)cn1	.	.	-487.1	.	-3.8	.	.	.	.	.	.
O=C(Nc1cccc(O)c1)c1ccc(C(F)(F)F)cc1	72.2*	74.3*	8.4	7.7	0.1	66.9*	68.3*	70.0*	92.4*	71.6*	63.6*
N#C/C(=C(/O)c1ccc([N+](=O)[O-])s1)c1nc2ccccc2[nH]1	52.0*	20.0	31.9	7.7	9.5	3.2	5.3	8.2	6.0	16.1	4.8
COc1ccc2oc(C(=O)Nc3nccs3)c(C)c2c1	83.3*	30.1	-145.4	-18.5	-12.9	-5.2	14.9	33.8	38.7	41.1	19.6
O=C(O)c1cccc(COc2ccc(CO)cc2Cl)c1	100.1*	97.1*	7.2	14.4	2.1	96.3*	97.5*	100.5*	103.6*	98.4*	98.8*
O=C(COc1ccc(-c2nnco2)cc1)Nc1cc([N+](=O)[O-])ccc1F	-2.4	-10.6	11.2	.	0.8	-3.4	.	.	.	.	.
COc1ccc2[nH]cc(/C=C/C(=O)c3ccccc3)c2c1	49.3	57.6*	-291.4	15.6	-31.7	38.5	75.3*	71.1*	84.9*	24.8	84.6*
Cc1ccc2nc(NC(=O)c3ccc(Br)o3)sc2c1	87.1*	72.8*	-226.3	1.5	0.0	59.7*	35.9	37.7	47.9	43.9	13.9
CCOc1ccc(N=Nc2c(N)[nH][nH]c2=O)cc1	71.5*	76.0*	26.0	12.8	1.7	64.5*	56.6*	61.1*	90.4*	88.5*	43.9
O=S1(=O)CC/C(=N/Nc2ccc(C(F)(F)F)cn2)c2cc(F)ccc21	5.7	-2.1	24.2	8.0	2.1	-2.9	.	.	.	.	.
O=C(NNc1nc2ccccc2s1)Nc1ccccc1	0.6	-24.2	-3.7	2.2	-0.8	-8.5	.	.	.	.	.
